MT1-MMP act inh: blockers of MT1-MMP proenzyme processing, primary screen, HT1080 RFP-PRO-GFP cells, GFP/RFP fluorescence; Matrix metalloproteinase-14 (Homo sapiens), P50281; GFP/RFP ratio fluorescence, overnight; percent of plate control window, DMSO zero; GFP/RFP ratio change, % at 20 µM; 360,000 compounds, 0.061% hits; AID 651647, 2012;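 active means GFP/RFP ratio change of at least 30% with cell ATP level not reduced by more than half and red fluorescence within 50% of control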
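Material: RFP-PRO-GFP reporter HT1080 cells. Dosing: single-point 20 µM compound, 1% DMSO. Controls: DMSO and RFP-L50D-GFP cell wells. Timing: cells overnight before dosing, compound overnight, 37 °C, 5% CO2. Measure: GFP/RFP fluorescence ratio.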
PABP polyA inh: PABP poly(A) RNA binding inhibitors, primary screen, biochemical, fluorescence polarization, uHTS; calls only at 35 µM; Polyadenylate-binding protein 1 (Homo sapiens), P11940; 290,000 compounds, 1% hits;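 further: calls also rest on retests at 20 µM and on dose response follow-up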
Target sequence (P11940 whole entry, looked up): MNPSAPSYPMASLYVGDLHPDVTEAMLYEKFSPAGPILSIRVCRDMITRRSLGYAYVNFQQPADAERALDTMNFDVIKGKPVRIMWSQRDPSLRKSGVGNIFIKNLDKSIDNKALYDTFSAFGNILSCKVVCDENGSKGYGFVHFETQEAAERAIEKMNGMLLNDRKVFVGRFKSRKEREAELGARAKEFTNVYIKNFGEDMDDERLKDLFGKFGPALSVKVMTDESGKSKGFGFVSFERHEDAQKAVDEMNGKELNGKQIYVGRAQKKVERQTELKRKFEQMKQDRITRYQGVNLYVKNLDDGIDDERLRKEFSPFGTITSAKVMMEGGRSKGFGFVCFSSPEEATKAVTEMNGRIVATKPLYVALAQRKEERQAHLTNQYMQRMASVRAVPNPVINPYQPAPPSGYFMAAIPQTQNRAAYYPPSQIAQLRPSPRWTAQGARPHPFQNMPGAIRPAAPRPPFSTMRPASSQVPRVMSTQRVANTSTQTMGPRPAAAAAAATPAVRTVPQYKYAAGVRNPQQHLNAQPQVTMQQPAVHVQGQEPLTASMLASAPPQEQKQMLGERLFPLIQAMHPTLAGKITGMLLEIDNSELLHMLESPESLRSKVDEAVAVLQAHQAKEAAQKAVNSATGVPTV
PABP1 MLLE inh: inhibitors of PABP1 MLLE–PAM2 peptide binding, primary screen, biochemical, fluorescence polarization, FITC-PAM2, GST-MLLE; Polyadenylate-binding protein 1 (Homo sapiens), P11940; inhibition, % at 20 µM; 360,000 compounds, 0.36% hits; AID 588489, 2011; in the data active means inhibition above about 35%, passing the limit was not always enough;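 further: plate controls were DMSO wells with GST-MLLE for no effect and wells lacking GST-MLLE protein for full effect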
eIF4H FP inh: human eIF4H binding inhibitors, primary screen, translation initiation inhibitor project, biochemical, uHTS, fluorescence polarization; eIF4H fluorescence polarization binding assay; Eukaryotic translation initiation factor 4H (Homo sapiens), Q15056; inhibition, % at 35 µM; 290,000 compounds, 0.94% hits;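 further: calls also rest on retests at 20 µM and on dose response follow-up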
SKN-1 inh: suppressors of acrylamide-induced Pgst-4::GFP reporter in worms, primary screen, SKN-1 inhibitor project, whole organism, uHTS, GFP/RFP fluorescence ratio, strain VP596 | C. elegans VP596 Pgst-4::GFP/RFP ratio, 24 h | inhibition, % at 21.8 µM | 360,000 compounds, 0.49% hits;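 active means interference check ratio from 0.5 to 1.5 plus GFP to RFP signal ratio inhibition reaching or exceeding a fixed threshold, cut at about 30% in these data, passing the limit was not always enough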
MT1-MMP act val: MT1-MMP activation inhibitors, hit retest, confirmation, single concentration, fluorescence, HT1080 RFP-PRO-GFP cells. shares compounds with MT1-MMP act inh. GFP and RFP fluorescence ratio, overnight. inhibition, % at 20 µM. 200 compounds, 10% hits;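 active means inhibition of at least 50% in the primary cell screen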
The depositor's hits bear a star; i = inactive; / = no result shown. Shown are actives, neighbours in structure and some others; about 1.8% of the full set was active somewhere. Unless noted, how the calls were made is not given here.

SMILES	MT1-MMP act inh	PABP polyA inh	PABP1 MLLE inh	eIF4H FP inh	SKN-1 inh	MT1-MMP act val
CN(CCCC(=O)O)c1ccc(N=Nc2ccc([N+](=O)[O-])cc2)cc1	53.2*	/	-6.9	/	1.5	49.1
COc1ccc(C(=O)NCc2nnc(SCC(=O)NC3CCCC3)o2)cc1	-1.5	i	-42.7	0.9	10.7	/
CCCCn1c(N)c(N(CC(C)C)C(=O)c2ccc(OCc3c(C)noc3C)cc2)c(=O)[nH]c1=O	-2.5	/	8.0	/	7.7	/
CN(C)/C=C/c1oc2ccc(O)cc2c1[N+](=O)[O-]	58.3*	i	-57.8	-15.2	27.7	50.6*
CC1CCN(C(=O)c2ccc3c(c2NCCO)C(=O)c2ccccc2C3=O)CC1	30.6*	i	-1.4	-5.2	11.2	28.3
Cc1ccc(NC(=O)CCOc2ccccc2C)cc1C	2.5	i	8.5	-9.7	15.3	/
CCN(CC)c1ccc(C(=C2C=CC(=[N+](CC)CC)C=C2)c2ccc(N(CC)CC)cc2)cc1	143.1*	/	0.5	/	3.2	126.3*
CNc1ccccc1C(C)(C)c1cc(-c2ccco2)n[nH]1	33.9*	i	16.9	44.1	13.0	7.8
O=[N+]([O-])c1ccc(O)c(C=Nc2ccc3c(c2)OCO3)c1	-4.9	i	8.8	1.0	2.2	/

Assay outcomes as filed in PubChem BioAssay.
